Results taken from ChEMBL document CHEMBL5154634, “A Modular Synthetic Route Involving N-Aryl-2-nitrosoaniline Intermediates Leads to a New Series of 3-Substituted Halogenated Phenazine Antibacterial Agents” (J Med Chem, 2021).
Values after ≈ are worked out from the molar mass of the structure shown.

What was measured:
[1] = system: HepG2; assay: Cytotoxicity against human HepG2 cells assessed as reduction in cell viability […] by Alamar blue assay; type: toxicity, cell-based
[2] = system: Mycobacterium tuberculosis; assay: Antibacterial activity against Mycobacterium tuberculosis CDC1551 assessed as bacterial growth inhibition incubated for 5 days by luminescence based analysis; type: functional; settings: CDC1551, 120 h, time 5 day
Method in brief: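 Bioluminescent Mtb-lux CDC1551 reporter grown in Middlebrook 7H9 with 0.05% Tween 80, 10% OADC and kanamycin to OD600 0.4–0.8, then diluted to OD600 0.02. Added to twofold drug dilutions (0.003–200 μM). Incubated 5 days at 37 °C, 5% CO2. Luminescence read against 1% DMSO and 10 μM rifampicin controls to give % growth inhibition. MIC taken from a modified Gompertz fit.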

[3] = system: Enterococcus faecalis; assay: Antibacterial activity against Enterococcus faecalis OG1RF ATCC 47077 assessed as bacterial growth inhibition incubated for 16 hrs by broth microdilution susceptibility test; type: functional
[4] = system: Enterococcus faecalis; assay: Antibiofilm activity against Enterococcus faecalis OG1RF ATCC 47077 biofilms assessed as biofilm eradication incubated for 24 hrs followed by incubation for 24 hrs in fresh medium by Calgary biofilm device assay; type: functional
Method in brief: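 Calgary biofilm device. Biofilms grown 24 h at 37 °C in BHI from mid-log culture diluted 1000-fold. Pegs washed and then challenged 24 h with twofold serial dilutions. Pegs moved to fresh BHI for 24 h recovery. MBEC = lowest concentration leaving no turbidity; at least three independent experiments.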

[5] = system: Enterococcus faecalis; assay: Bactericidal activity against […] Enterococcus faecalis OG1RF ATCC 47077 planktonic cells assessed as planktonic eradication incubated for 24 hrs followed by incubation for overnight in fresh medium by Calgary biofilm device assay; type: functional
Method in brief: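 Calgary biofilm device in BHI. Biofilms grown 24 h at 37 °C and challenged 24 h with twofold compound dilutions. Challenge medium subcultured 1:10 into fresh BHI overnight at 37 °C. MBC is the concentration with no turbidity. At least three independent experiments.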

[6] = system: Enterococcus faecium; assay: Antibiofilm activity against methicillin-resistant vancomycin-resistant Enterococcus faecium ATCC 700221 biofilms assessed as biofilm eradication incubated for 24 hrs followed by incubation for 24 hrs in fresh medium by Calgary biofilm device assay; type: functional
Method in brief: (§1)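 Calgary biofilm device. Mid-log culture diluted 1000-fold in TSB with 0.5% glucose; biofilms grown on pegs 24 h at 37 °C. Pegs washed and challenged with twofold compound dilutions for 24 h at 37 °C, then moved to fresh medium for 24 h. MBEC is the lowest concentration leaving wells non-turbid. At least three independent experiments.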

[7] = system: Staphylococcus aureus; assay: Antibiofilm activity against methicillin-resistant Staphylococcus aureus BAA-1707 biofilms assessed as biofilm eradication incubated for 24 hrs followed by incubation for 24 hrs in fresh medium by Calgary biofilm device assay; type: functional; method in brief: as §1
[8] = system: Erythrocyte; assay: Hemolytic activity against human RBC at 200 uM measured after 1 hr; type: toxicity, cell-based
Method in brief: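 2% hRBCs exposed to compound at 200 μM final, added from DMSO stock, for 1 h at 37 °C. Supernatant OD read at 405 nm. Hemolysis normalized between DMSO (0%) and Triton X (100%); three independent experiments.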

[9] = system: Staphylococcus aureus; assay: Antibacterial activity against methicillin-resistant Staphylococcus aureus BAA-1707 assessed as bacterial growth inhibition incubated for 16 hrs by broth microdilution susceptibility test; type: functional
Method in brief: (§2)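 CLSI broth microdilution with 11 twofold dilutions (0.05–50 μM). About 10^5 cells per well from a log-phase culture. DMSO vehicle up to 0.5% v/v. At least three independent experiments.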

[10] = system: Staphylococcus epidermidis; assay: Antibacterial activity against methicillin-resistant Staphylococcus epidermidis ATCC 35984 assessed as bacterial growth inhibition incubated for 16 hrs by broth microdilution susceptibility test; type: functional; method in brief: as §2
[11] = system: Enterococcus faecium; assay: Bactericidal activity against methicillin-resistant vancomycin-resistant Enterococcus faecium ATCC 700221 planktonic cells assessed as planktonic eradication incubated for 24 hrs followed by incubation for overnight in fresh medium by Calgary biofilm device assay; type: functional
Method in brief: (§3)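 Calgary biofilm device. Biofilms grown 24 h at 37 °C in TSB with 0.5% glucose, then challenged 24 h with twofold compound dilutions. 20 μL of challenge medium transferred into fresh TSB with 0.5% glucose and incubated overnight at 37 °C. MBC is the concentration with no visible turbidity. At least three independent experiments.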

[12] = system: Enterococcus faecium; assay: Antibacterial activity against vancomycin-resistant Enterococcus faecium ATCC 700221 assessed as bacterial growth inhibition incubated for 16 hrs by broth microdilution susceptibility test; type: functional
Method in brief: (§4)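 CLSI broth microdilution with 11 twofold dilutions (0.05–50 μM). Medium was LB for the staphylococci and BHI for VRE 700221. About 10^5 cells per well from a log-phase culture. […] DMSO vehicle up to 0.5% v/v. At least three independent experiments.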

[13] = system: J774; assay: Cytotoxicity against mouse J774 cells assessed as reduction in cell viability […] by Alamar blue assay; type: toxicity, cell-based
[14] = system: Staphylococcus aureus; assay: Bactericidal activity against methicillin-resistant Staphylococcus aureus BAA-1707 planktonic cells assessed as planktonic eradication incubated for 24 hrs followed by incubation for overnight in fresh medium by Calgary biofilm device assay; type: functional; method in brief: as §3
[15] = system: HeLa; assay: Cytotoxicity against human HeLa cells assessed as reduction in cell viability incubated for 24 hrs by LDH release assay; type: toxicity, cell-based
Method in brief: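 HeLa cells in DMEM with 10% FBS, treated at 70–80% confluence with 25, 50 and 100 μM for 24 h. LDH in supernatant measured by 30 min reaction at room temperature, then stop solution and absorbance at 490 nm. Controls: 2% Triton X-100 (maximum), medium only, DMSO vehicle. Three independent experiments.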

[16] = system: Staphylococcus aureus; assay: Antibacterial activity against methicillin-resistant Staphylococcus aureus BAA-44 assessed as bacterial growth inhibition incubated for 16 hrs by broth microdilution susceptibility test; type: functional; method in brief: as §4
[17] = system: Mycobacterium tuberculosis; assay: Antibacterial activity against Mycobacterium tuberculosis H37Ra ATCC 25177 assessed as bacterial growth inhibition incubated for 7 days by absorbance based analysis; type: functional; settings: H37Ra ATCC 25177, 168 h, time 7 day
Method in brief: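 H37Ra grown 2 weeks in Middlebrook 7H9, then diluted to OD600 0.01. Compounds added in twofold dilutions, final 0.024–50 μM, with 0.5% DMSO and streptomycin as positive control. Incubated 7 days at 37 °C. MIC is the lowest concentration with no growth, with OD600 recorded. At least three independent experiments.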

[18] = system: Staphylococcus epidermidis; assay: Antibiofilm activity against methicillin-resistant Staphylococcus epidermidis ATCC 35984 biofilms assessed as biofilm eradication incubated for 24 hrs followed by incubation for 24 hrs in fresh medium by Calgary biofilm device assay; type: functional; method in brief: as §1
[19] = Dissociation constant, pKa of the compound at 125 uM by UV-vis spectrophotometric analysis; type: physicochemical
Method in brief: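 Compound at 125 μM final in phosphate buffers (KH₂PO₄/Na₂HPO₄) in 1:1 water/methanol, pH 4.07–9.66; ammonium hydroxide added for pH above 9.80. UV-vis scans 200–800 nm to find λmax of phenol and phenolate forms. Absorbance at each λmax plotted against pH.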

Structure (SMILES): Cc1c(Br)ccc2nc3c(O)c(Br)c(Cl)c(Br)c3nc12
- IC50 [1]: > 200 µM
- MIC [2]: 0.88 µM (≈ 0.424 µg/mL)
- MIC [3]: 0.05 µM (≈ 0.0241 µg/mL)
- MBEC [4]: 0.78 µM
- MBC [5]: 1.56 µM (≈ 0.751 µg/mL)
- MBEC [6]: 0.2 µM
- MBEC [7]: 75 µM
- Activity [8]: 27%
- MIC [9]: 0.59 µM (≈ 0.284 µg/mL)
- MIC [10]: 0.1 µM (≈ 0.0481 µg/mL)
- MBC [11]: 2.35 µM (≈ 1.13 µg/mL)
- MIC [12]: ≤ 0.05 µM
- IC50 [13]: > 200 µM
- MBC [14]: 75 µM (≈ 36.1 µg/mL)

Structure (SMILES): Cc1c(Br)ccc2nc3c(O)cc(Cl)cc3nc12
- IC50 [1]: > 200 µM
- MIC [2]: 3.27 µM (≈ 1.06 µg/mL)
- IC50 [15]: > 100 µM
- MIC [16]: 0.3 µM (≈ 0.0971 µg/mL)
- MIC [3]: 2.35 µM (≈ 0.76 µg/mL)
- Activity [8]: <= 1%
- MIC [10]: 0.78 µM (≈ 0.252 µg/mL)
- IC50 [13]: > 200 µM
- MBC [14]: 18.8 µM (≈ 6.08 µg/mL)
- MIC [17]: 6.25 µM (≈ 2.02 µg/mL)

Structure (SMILES): c1ccc(CN(CCN(Cc2ccccn2)Cc2ccccn2)Cc2ccccn2)nc1
- MIC [16]: 46.9 µM (≈ 19.9 µg/mL)
- MIC [3]: 46.9 µM (≈ 19.9 µg/mL)
- MBEC [4]: >2000 µM
- MBC [5]: 500 µM (≈ 212 µg/mL)
- MBEC [6]: >2000 µM
- MBEC [7]: >2000 µM
- Activity [8]: <= 1%
- MIC [9]: 46.9 µM (≈ 19.9 µg/mL)
- MBC [11]: 188 µM (≈ 79.8 µg/mL)
- MBC [14]: 250 µM (≈ 106 µg/mL)
- MBEC [18]: >2000 µM

Structure (SMILES): Cc1ccc2nc3c(O)cc(Cl)cc3nc2c1C
- MIC [16]: 2.35 µM (≈ 0.608 µg/mL)
- MIC [3]: 12.5 µM (≈ 3.23 µg/mL)
- MIC [9]: 2.35 µM (≈ 0.608 µg/mL)
- MIC [10]: 2.35 µM (≈ 0.608 µg/mL)
- MIC [12]: 3.13 µM (≈ 0.81 µg/mL)

Structure (SMILES): Oc1c(Br)cc(Br)c2nc3cc(Cl)ccc3nc12
- MIC [9]: 0.1 µM (≈ 0.0388 µg/mL)

Structure (SMILES): Oc1c(Br)c(Cl)c(Br)c2nc3c(Br)cccc3nc12
- IC50 [1]: > 200 µM
- MIC [2]: 3.91 µM (≈ 1.83 µg/mL)
- IC50 [15]: 100 µM
- MIC [16]: 0.2 µM (≈ 0.0935 µg/mL)
- MBC [5]: 6.25 µM (≈ 2.92 µg/mL)
- MBEC [6]: 0.3 µM
- MBEC [7]: 6.25 µM
- Activity [8]: <= 1%
- MIC [10]: 0.1 µM (≈ 0.0467 µg/mL)
- MIC [12]: 0.15 µM (≈ 0.0701 µg/mL)
- IC50 [13]: > 200 µM
- MBC [14]: 3.13 µM (≈ 1.46 µg/mL)

Structure (SMILES): Cc1cccc2nc3c(O)c(Br)cc(Br)c3nc12
- MIC [9]: 0.3 µM (≈ 0.11 µg/mL)

Structure (SMILES): Cc1cccc2nc3c(O)c(Br)c(SCCO)c(Br)c3nc12
- MIC [16]: 6.25 µM (≈ 2.78 µg/mL)
- MIC [9]: 6.25 µM (≈ 2.78 µg/mL)
- MIC [12]: 12.5 µM (≈ 5.55 µg/mL)

Structure (SMILES): Cc1cccc2nc3c(O)cc(Cl)cc3nc12
- MIC [12]: 3.13 µM (≈ 0.766 µg/mL)

Structure (SMILES): Oc1cc(Cl)cc2nc3ccc(Br)cc3nc12
- MIC [9]: 9.38 µM (≈ 2.9 µg/mL)
- MIC [10]: > 50 µM
- MIC [12]: > 50 µM

Structure (SMILES): Oc1cc(Cl)cc2nc3ccc(F)cc3nc12
- MIC [9]: 6.25 µM (≈ 1.55 µg/mL)

Structure (SMILES): COCCOCCOCCOCCSc1c(Br)c(O)c2nc3cccc(C)c3nc2c1Br
- pKa at 125 µM [19]: 7.93
- MIC [10]: 2.35 µM (≈ 1.39 µg/mL)
- MIC [12]: 3.13 µM (≈ 1.85 µg/mL)
